Source: ChEMBL document CHEMBL1153602, “Photochemical electrocyclisation of 3-vinylindoles to pyrido[2,3-a]-, pyrido[4,3-a]- and thieno[2,3-a]-carbazoles: design, synthesis, DNA binding and antitumor cell cytotoxicity” (2009)
The source made the active and inactive calls. The calls are words filed in the database; no cut-off is given here.

Legend:
[1] = tested on: Calf thymus DNA; experiment: Binding affinity to calf thymus DNA assessed as positive dichroic signal at phosphate/drug ratio of 1.2 by circular dichroism spectra; type: nucleic-acid assay; details: Bos taurus
In short: (§1)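 Circular dichroism of drug at […] in 1 ml of 1 mM sodium cacodylate, pH 7.0, with or without CT-DNA at 10–200 µM. Phosphate/compound ratio ran from 0.4 to 8. The induced CD signal in the ligand absorption region was recorded.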

[2] = tested on: Nucleic Acid; experiment: Binding affinity to poly(dA).poly(dT) duplex DNA assessed as change in thermal melting temperature at compound to DNA ratio of 1 by UV-vis spectroscopy; type: nucleic-acid assay
[3] = tested on: Calf thymus DNA; experiment: Binding affinity to calf thymus DNA assessed as change in melting temperature at a compound to DNA molar ratio of 1 by UV-vis spectroscopy; type: nucleic-acid assay; details: Bos taurus
In short: (§2)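 UV absorbance of DNA at 260 nm recorded every minute from 20 to 100 °C, ramping 1 °C/min in a thermostated quartz cell. Tm is taken as the midpoint of the hyperchromic transition. ΔTm = Tm(DNA+drug) − Tm(DNA alone). Calf-thymus DNA or poly(dAdT)2 was used at DNA/drug ratios from 0.1 to 1.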

[4] = tested on: Nucleic Acid; experiment: Binding affinity to poly(dA).poly(dT) duplex DNA assessed as change in thermal melting temperature at compound to DNA ratio of 0.5 by UV-vis spectroscopy; type: nucleic-acid assay
[5] = tested on: Calf thymus DNA; experiment: Binding affinity to calf thymus DNA assessed as change in melting temperature at a compound to DNA molar ratio of 0.1 by UV-vis spectroscopy; type: nucleic-acid assay; details: Bos taurus; in short: as §2
[6] = tested on: HT-29; experiment: Growth inhibition of human HT-29 cells by MTS assay; type: functional
In short: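 HT-29 cells, 3×10^3 per well, were seeded 24 h before treatment with compound at 1 nM–100 µM, run as 3 series of duplicate or triplicate points. After 72 h at 37 °C, MTS tetrazolium was added for 2 h and absorbance read at 492 nm. GC50 is the concentration halving cell number versus untreated control wells.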

[7] = tested on: HT-29; experiment: Cell cycle arrest in human HT-29 cells assessed as accumulation at G2/M phase after 24 hrs using PI staining by flow cytometry; type: functional, cell-based
In short: (§3)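 HT-29 cells, 3×10^5 per sample in exponential growth, were exposed to graded drug concentrations for 24 h. Cells were then trypsinised, fixed in 70% ethanol and stained 30 min in the dark with propidium iodide (50 µg/ml) plus RNase (100 µg/ml). DNA content was measured by flow cytometry, quantifying cell-cycle phases and the sub-G1 fraction.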

[8] = tested on: Calf thymus DNA; experiment: Binding affinity to calf thymus DNA assessed as change in melting temperature at a compound to DNA molar ratio of 0.5 by UV-vis spectroscopy; type: nucleic-acid assay; details: Bos taurus; in short: as §2
[9] = tested on: Nucleic Acid; experiment: Binding affinity to poly(dA).poly(dT) duplex DNA assessed as change in thermal melting temperature at compound to DNA ratio of 0.1 by UV-vis spectroscopy; type: nucleic-acid assay
[10] = tested on: Nucleic Acid; experiment: Binding affinity to poly(dA).poly(dT) duplex DNA assessed as change in thermal melting temperature at compound to DNA ratio of 0.25 by UV-vis spectroscopy; type: nucleic-acid assay
[11] = tested on: Calf thymus DNA; experiment: Binding affinity to calf thymus DNA assessed as change in melting temperature at a compound to DNA molar ratio of 0.25 by UV-vis spectroscopy; type: nucleic-acid assay; details: Bos taurus; in short: as §2
[12] = tested on: Nucleic Acid; experiment: Binding affinity to pBS 117bp DNA by DnaseI footprinting assay; type: nucleic-acid assay
In short: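 Ligand and fragment were pre-incubated 15 min at 37 °C, then digested with DNase I at 0.001 unit/ml in 20 mM NaCl, 2 mM MgCl2, 2 mM MnCl2, pH 7.3. Products were resolved on a denaturing 8% polyacrylamide/8 M urea gel, with a G-track marker.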

[13] = tested on: Calf thymus DNA; experiment: Binding affinity to calf thymus DNA assessed as positive dichroic signal at phosphate/drug ratio of 4.8 by circular dichroism spectra; type: nucleic-acid assay; details: Bos taurus; in short: as §1
[14] = tested on: Calf thymus DNA; experiment: Binding affinity to calf thymus DNA assessed as positive dichroic signal at phosphate/drug ratio by circular dichroism spectra; type: nucleic-acid assay; details: Bos taurus; in short: as §1
[15] = tested on: Calf thymus DNA; experiment: Binding affinity to calf thymus DNA assessed as quenching constant by fluorescence spectroscopy; type: nucleic-acid assay; details: Bos taurus
In short: (§4)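 Drug at a fixed 20 µM in 1 ml BPE buffer in a 10 mm quartz cuvette, titrated with CT-DNA at 10–200 µM base pairs. Excitation was set at each compound's own wavelength (276–319 nm). Constants came from Stern–Volmer plots of F0/F against CT-DNA concentration, with the slope taken as Ksv.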

[16] = tested on: Calf thymus DNA; experiment: Binding affinity to calf thymus DNA assessed as negative dichroic signal at phosphate/drug ratio by circular dichroism spectra; type: nucleic-acid assay; details: Bos taurus; in short: as §1
[17] = tested on: HT-29; experiment: Cell cycle arrest in human HT-29 cells assessed as accumulation at S phase after 24 hrs using PI staining by flow cytometry; type: functional, cell-based; in short: as §3
[18] = tested on: Calf thymus DNA; experiment: Binding affinity to calf thymus DNA assessed as quenching constant up 80 uM by fluorescence spectroscopy; type: nucleic-acid assay; details: Bos taurus; in short: as §4

SMILES	Activity [1]	ΔTm [2]	ΔTm [3]	ΔTm [4]	ΔTm [5]	GI50 [6]	Activity [7]	ΔTm [8]	ΔTm [9]	ΔTm [10]	ΔTm [11]	Activity [12]	Activity [13]	Activity [14]	KSV [15]	Activity [16]	Activity [17]	KSV [18]
CN(C)CCNC(=O)c1cc2c3cccc(Cl)c3[nH]c2c2ncccc12	Active	8.8 °C	7.9 °C	13.6 °C	1.1 °C	14 µM	Active	5.1 °C	2.8 °C	6.2 °C	1.5 °C	Active						
CN(C)CCCNC(=O)c1cc2c3cccc(Cl)c3[nH]c2c2ncccc12		29.8 °C	13.8 °C	23.6 °C	2.6 °C	4.49 µM	Active	10.4 °C	9.7 °C	17.6 °C	5 °C	Active	Active					
CN(C)CCNC(=O)c1cc2c3cc(Cl)ccc3[nH]c2c2ccncc12		29.6 °C	15.1 °C	24.7 °C	5.3 °C	1.08 µM		11.2 °C	11.6 °C	18.9 °C	7.9 °C	Active		Active	6.72 ×10³ /M	Active	Active	
CN(C)CCCNC(=O)c1cc2c3ccccc3[nH]c2c2sccc12		20.9 °C	5.8 °C	16.4 °C	0 °C	10.8 µM		4.4 °C	5.9 °C	11.9 °C	1.5 °C	Active						2.65 ×10⁴ /M
